Data as given in ChEMBL document CHEMBL1138592, “Pyridopyrimidine based cannabinoid-1 receptor inverse agonists: Synthesis and biological evaluation” (Bioorg Med Chem Lett, 2009).

Assays:
Cannabinoid receptor 2 = Cannabinoid receptor 2 (Homo sapiens, UniProt P34972); test: Binding affinity to human cannabinoid CB2R expressed in CHO cells; assay type: cell-based
Cannabinoid receptor 1 = Cannabinoid receptor 1 (Homo sapiens, UniProt P21554); test: Inverse agonist activity at human cannabinoid CB1R expressed in CHO cells assessed as effect on cAMP accumulation; assay type: functional, cell-based
Rattus norvegicus [1] = test: Antiobesity activity in high fat diet-induced obese Sprague-Dawley rat model assessed as change in body weight at 3 mg/kg, po after 18 hrs of last dose relative to control; assay type: functional
Rattus norvegicus [2] = test: Antiobesity activity in high fat diet-induced obese Sprague-Dawley rat model assessed as suppression of food intake at 3 mg/kg, po after 18 hrs of last dose relative to control; assay type: functional
Rattus norvegicus [3] = test: Antiobesity activity in high fat diet-induced obese Sprague-Dawley rat model assessed as suppression of food intake at 10 mg/kg, po after 18 hrs; assay type: functional
Rattus norvegicus [4] = test: Antiobesity activity in high fat diet-induced obese Sprague-Dawley rat model assessed as change in overnight body weight at 10 mg/kg, po after 18 hrs; assay type: functional
Rattus norvegicus [5] = test: Antiobesity activity in diet-induced obese Sprague-Dawley rat model assessed as suppression of overnight food intake at 3 mg/kg, po administered 1 hr before dark cycle for 14 days measured after […] of last dose; assay type: functional
Rattus norvegicus [6] = test: Antiobesity activity in diet-induced obese Sprague-Dawley rat model assessed as suppression of overnight body weight change at 3 mg/kg, po administered 1 hr before dark cycle for 14 days measured after 18 hrs of last dose; assay type: functional
[7] = Bioavailability in dog; assay type: ADME, organism-based, Canis lupus familiaris; conditions: in vivo
[8] = Half life in rat; assay type: ADME, organism-based; conditions: in vivo
[9] = Plasma clearance in monkey; assay type: ADME, organism-based, Macaca mulatta; conditions: rhesus monkey
Method in brief: (§1)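 Pharmacokinetic study in rhesus macaque. Reported parameters are bioavailability F (%), half-life T1/2 (h) and plasma clearance Clp (mL/min/kg).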

[10] = Bioavailability in rat; assay type: ADME, organism-based; conditions: in vivo
[11] = Plasma clearance in dog; assay type: ADME, organism-based, Canis lupus familiaris
[12] = Half life in dog; assay type: ADME, organism-based, Canis lupus familiaris; conditions: in vivo
[13] = Plasma clearance in rat; assay type: ADME, organism-based
[14] = Half life in monkey; assay type: ADME, organism-based, Macaca mulatta; conditions: rhesus monkey, in vivo; method in brief: as §1
[15] = Bioavailability in monkey; assay type: ADME, organism-based, Macaca mulatta; conditions: rhesus monkey, in vivo; method in brief: as §1
[16] = Ratio of drug level in brain to plasma in rat after 0.25 hrs; assay type: ADME; conditions: brain and plasma
[17] = Ratio of drug level in brain to plasma in rat after 4 hrs; assay type: ADME; conditions: brain and plasma

Sequence of Cannabinoid receptor 2 (P34972 whole entry): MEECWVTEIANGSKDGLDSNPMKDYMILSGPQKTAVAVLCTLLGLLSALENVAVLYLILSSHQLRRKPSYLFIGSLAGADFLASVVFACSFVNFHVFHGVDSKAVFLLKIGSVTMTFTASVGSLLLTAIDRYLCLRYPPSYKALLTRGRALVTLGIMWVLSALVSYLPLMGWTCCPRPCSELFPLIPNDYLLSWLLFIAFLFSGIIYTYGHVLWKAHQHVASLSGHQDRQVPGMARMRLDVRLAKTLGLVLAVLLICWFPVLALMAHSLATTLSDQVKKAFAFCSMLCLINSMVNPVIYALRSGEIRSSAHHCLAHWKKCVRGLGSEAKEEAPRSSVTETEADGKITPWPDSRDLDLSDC
Sequence of Cannabinoid receptor 1 (P21554 whole entry): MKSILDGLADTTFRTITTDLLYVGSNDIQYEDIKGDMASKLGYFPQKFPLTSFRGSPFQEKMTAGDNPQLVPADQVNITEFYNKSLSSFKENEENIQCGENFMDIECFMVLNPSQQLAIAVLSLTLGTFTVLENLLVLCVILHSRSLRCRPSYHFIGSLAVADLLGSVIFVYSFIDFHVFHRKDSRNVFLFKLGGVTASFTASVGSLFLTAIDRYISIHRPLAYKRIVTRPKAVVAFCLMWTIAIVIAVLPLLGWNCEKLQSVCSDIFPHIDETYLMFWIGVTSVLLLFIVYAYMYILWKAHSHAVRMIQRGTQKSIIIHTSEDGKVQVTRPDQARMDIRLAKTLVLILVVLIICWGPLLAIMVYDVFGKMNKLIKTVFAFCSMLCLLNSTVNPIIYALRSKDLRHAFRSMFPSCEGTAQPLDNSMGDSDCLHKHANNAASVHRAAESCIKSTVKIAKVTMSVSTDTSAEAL

IC50 (Cannabinoid receptor 2) | IC50 (Cannabinoid receptor 1) | Compound | also measured
7300 nM | 130 nM | CC(C)c1nc2nc(-c3ccccc3Cl)c(-c3ccc(Cl)cc3)cc2c(=O)[nH]1 | –
> 2000 nM | 16 nM | Nc1nc(-c2ccc(Cl)cc2)nc2nc(-c3ccccc3Cl)c(-c3ccc(Cl)cc3)cc12 | –
1800 nM | 8.5 nM | CN(C)c1nc(C(C)(C)C)nc2nc(-c3ccccc3Cl)c(-c3ccc(Cl)cc3)cc12 | –
8400 nM | 7.5 nM | COc1nc(C(C)(C)C)nc2nc(-c3ccccc3Cl)c(-c3ccc(Cl)cc3)cc12 | –
2700 nM | 2.2 nM | CCN(CC)c1nc(C(C)(C)C)nc2nc(-c3ccccc3Cl)c(-c3ccc(Cl)cc3)cc12 | –
1800 nM | 1.9 nM | CC(C)(C)c1nc(N2CCNCC2)c2cc(-c3ccc(Cl)cc3)c(-c3ccccc3Cl)nc2n1 | –
4900 nM | 40 nM | CC(C)(C)c1nc(N)c2cc(-c3ccc(Cl)cc3)c(-c3ccccc3Cl)nc2n1 | –
> 2000 nM | 4.1 nM | CC(C)Nc1nc(C(C)(C)C)nc2nc(-c3ccccc3Cl)c(-c3ccc(Cl)cc3)cc12 | –
1100 nM | 1500 nM | Cc1nc(N)c2cc(-c3ccc(Cl)cc3)c(-c3ccccc3Cl)nc2n1 | –
> 2000 nM | 190 nM | CC(C)c1nc(N)c2cc(-c3ccc(Cl)cc3)c(-c3ccccc3Cl)nc2n1 | –
3400 nM | 8 nM | CC(C)(C)c1nc2nc(-c3ccccc3Cl)c(-c3ccc(Cl)cc3)cc2c2nncn12 | –
> 2000 nM | 2500 nM | Cc1nc(O)c2cc(-c3ccc(Cl)cc3)c(-c3ccccc3Cl)nc2n1 | –
> 2000 nM | 2.7 nM | CC(C)(C)Nc1nc(C(C)(C)C)nc2nc(-c3ccccc3Cl)c(-c3ccc(Cl)cc3)cc12 | –
8600 nM | 7.4 nM | CC(C)(C)c1nc2nc(-c3ccccc3Cl)c(-c3ccc(Cl)cc3)cc2c(=O)[nH]1 | –

Further lines, the compound ahead of its results:

Compound | IC50 (Cannabinoid receptor 2) | IC50 (Cannabinoid receptor 1) | also measured
CC(C)c1nc(OCc2ncon2)c2cc(-c3ccc(Cl)cc3)c(-c3ccccc3Cl)nc2n1 | 6300 nM | 1.1 nM | –
CC(C)(C)c1nc2nc(-c3ccccc3Cl)c(-c3ccc(C(F)(F)F)cc3)cc2c2n[nH]c(=O)n12 | 9200 nM | 1.1 nM | –
CC(C)(C)c1nc(NCC(F)(F)CO)c2cc(-c3ccc(Cl)cc3)c(-c3ccccc3Cl)nc2n1 | > 2000 nM | 9.5 nM | Activity (Rattus norvegicus [1]): -4 g; Activity (Rattus norvegicus [2]): 39%
N#Cc1cc(-c2ccc(Cl)cc2)c(-c2ccc(Cl)cc2Cl)nc1Oc1ccc(F)c(F)c1 | – | – | Activity (Rattus norvegicus [3]): 48%; Activity (Rattus norvegicus [4]): -8 g
CC(C)(C)c1nc2nc(-c3ccc(Cl)cc3Cl)c(-c3ccc(Cl)cc3)cc2c(=O)[nH]1 | 5500 nM | 6 nM | Activity (Rattus norvegicus [1]): 1 g; Activity (Rattus norvegicus [2]): 21%
CCN(CC)C(=O)c1nc(NC(C)C)c2cc(-c3ccc(Cl)cc3)c(-c3ccccc3Cl)nc2n1 | 12000 nM | 150 nM | –
CC(C)(C)c1nc2nc(-c3ccccc3Cl)c(-c3cnccc3C#N)cc2c2n[nH]c(=O)n12 | 18000 nM | 100 nM | –
C[C@H](NC(=O)C(C)(C)Oc1ccc(C(F)(F)F)cn1)[C@@H](Cc1ccc(Cl)cc1)c1cccc(C#N)c1 [TARANABANT] | – | – | Activity (Rattus norvegicus [5]): 49%; Activity (Rattus norvegicus [6]): -10 g
CC(C)c1nc2nc(-c3ccccc3Cl)c(-c3ccc(Cl)cc3)cc2c(=O)n1Cc1ncon1 | 9800 nM | 82 nM | –
CC(C)(C)c1nc(-c2ccc(F)cc2)c2cc(-c3ccc(Cl)cc3)c(-c3ccccc3Cl)nc2n1 | 9830 nM | 0.63 nM | –
CC(C)(C)c1nc2nc(-c3ccccc3Cl)c(-c3ccc(C#N)cc3)cc2c2n[nH]c(=O)n12 | 18000 nM | 5.9 nM | bioavailability [7]: 2.1%; Activity (Rattus norvegicus [1]): -5 g; half-life [8]: 3.5 h; clearance [9]: 5.3 mL/min/kg; bioavailability [10]: 53%; clearance [11]: 24 mL/min/kg; Activity (Rattus norvegicus [2]): 36%; half-life [12]: 7.4 h; clearance [13]: 4 mL/min/kg; half-life [14]: 9.9 h; bioavailability [15]: 9.7%
CN(C)c1ccc(-c2cc3c(nc2-c2ccccc2Cl)nc(C(C)(C)C)n2c(=O)[nH]nc32)cc1 | 770 nM | 28 nM | –
CC(C)(C)c1nc2nc(-c3ccccc3C#N)c(-c3ccc(Cl)cc3)cc2c2n[nH]c(=O)n12 | 2400 nM | 3.2 nM | Activity (Rattus norvegicus [1]): -2 g; Activity (Rattus norvegicus [2]): 25%
CC(C)(C)c1nc2nc(-c3ccccc3Cl)c(-c3ccc(Cl)cc3)cc2c2n[nH]c(=O)n12 | 3800 nM | 1.9 nM | Activity (Rattus norvegicus [1]): -9 g; half-life [8]: 5.6 h; bioavailability [10]: 33%; Activity (Rattus norvegicus [2]): 50%; clearance [13]: 12 mL/min/kg; Kp at 0.25 h [16]: 0.14; Kp at 4 h [17]: 0.59
CC(C)(C)c1nc2nc(-c3ccc(C#N)cc3Cl)c(-c3ccc(Cl)cc3)cc2c2n[nH]c(=O)n12 | 19000 nM | – | –
O=c1[nH]c(-c2ccc(Cl)cc2)nc2nc(-c3ccccc3Cl)c(-c3ccc(Cl)cc3)cc12 | > 2000 nM | 59 nM | –
CC(C)(C)c1nc(N)c2cc(-c3ccc(Cl)cc3)c(-c3ccc(Cl)cc3Cl)nc2n1 | 5200 nM | – | –
CC(=O)c1ccc(-c2cc3c(nc2-c2ccccc2Cl)nc(C(C)(C)C)n2c(=O)[nH]nc32)cc1 | 5800 nM | – | –
CC(C)(C)c1nc2nc(-c3ccccc3Cl)c(-c3cccc(Cl)c3)cc2c2n[nH]c(=O)n12 | 2700 nM | 34 nM | –
CC(=O)Nc1c(C(C)=O)c(=O)n(C)c2nc(-c3ccc(Cl)cc3Cl)c(-c3ccc(Cl)cc3)cc12 [NAPHTHYRIDINONE] | – | – | Activity (Rattus norvegicus [1]): -4 g; half-life [8]: > 8 h; Activity (Rattus norvegicus [2]): 68%; Kp at 0.25 h [16]: 0.9
COc1ccc(-c2cc3c(nc2-c2ccccc2Cl)nc(C(C)(C)C)n2c(=O)[nH]nc32)cc1 | 891 nM | 3 nM | –
